Source: ChEMBL document CHEMBL1138547, “Synthesis, biological evaluation and 2D-QSAR analysis of benzoxazoles as antimicrobial agents” (2009)
In brackets after ≈: the same amount, converted by molar mass.

How the values were obtained:
Type in all cases: functional
Escherichia coli [1] = test: Antimicrobial activity against Escherichia coli ATCC 25922 after 24 hrs
In short: (§1)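 MIC by twofold serial dilution in Mueller-Hinton broth (MHB); MHB also used to dilute the bacterial suspension. Wells held 10^3 cfu/ml bacteria after inoculation. Controls: 80% DMSO, 20% EtOH, methanol, DMSO, PBS, organism alone and medium alone. Triplicate in each run. MIC taken as the lowest concentration completely inhibiting macroscopic growth.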

Staphylococcus aureus [2] = test: Antimicrobial activity against Staphylococcus aureus ATCC 25923 after 24 hrs
In short: (§2)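 Twofold serial broth dilution in Mueller-Hinton broth. MHB was used both to dilute the bacterial suspension and for the twofold compound dilutions, giving 10^3 cfu/ml bacteria per well after inoculation. Solvent, medium and organism-only wells served as controls. Each organism was run in triplicate.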

Bacillus subtilis [3] = test: Antimicrobial activity against ceftriazone-resistant Bacillus subtilis after 24 hrs; in short: as §2
Staphylococcus aureus [4] = test: Antimicrobial activity against multidrug-resistant Staphylococcus aureus after 24 hrs; in short: as §2
Escherichia coli [5] = test: Antimicrobial activity against multidrug-resistant Escherichia coli after 24 hrs; in short: as §2
Klebsiella pneumoniae [6] = test: Antimicrobial activity against multidrug-resistant Klebsiella pneumoniae after 24 hrs; in short: as §2
Candida albicans [7] = test: Antimicrobial activity against Candida albicans ATCC 10231 after 24 to 48 hrs
In short: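 Twofold serial dilution following CLSI M27-A. Yeast suspension made at 10^4 cfu/ml by diluting a fresh culture at McFarland 0.5 (10^6 cfu/ml). Inoculated into the diluted compound, incubated at 35 °C in a humid chamber, read after 48 h. Triplicate in each run. MIC is the lowest concentration completely inhibiting macroscopic growth.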

Candida albicans [8] = test: Antimicrobial activity against multidrug-resistant Candida albicans isolates after 24 to 48 hrs
In short: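 Yeast broth microdilution following CLSI M27-A, with Sabouraud dextrose medium noted for antifungal assays. Fresh cultures at McFarland 0.5 (10^6 cfu/ml) were diluted to 10^4 cfu/ml and inoculated into twofold compound dilutions. Trays were incubated at 35 °C in a humid chamber and read at 48 h, in triplicate. MIC was the lowest concentration giving complete macroscopic growth inhibition.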

Klebsiella pneumoniae [9] = test: Antimicrobial activity against Klebsiella pneumoniae RSHM 574 after 24 hrs; in short: as §1
Bacillus subtilis [10] = test: Antimicrobial activity against Bacillus subtilis ATCC 6633 after 24 hrs; in short: as §1
Pseudomonas aeruginosa = test: Antimicrobial activity against Pseudomonas aeruginosa ATCC […] after 24 hrs; in short: as §1
[11] = Bacillus subtilis, ATCC 6633, 24 h

Row | Molecule | MIC (Escherichia coli [1]; ATCC 25922, 24 h) | MIC (Staphylococcus aureus [2]; ATCC 25923, 24 h) | MIC (Bacillus subtilis [3]) | MIC (Staphylococcus aureus [4]) | MIC (Escherichia coli [5]) | MIC (Klebsiella pneumoniae [6]) | MIC (Candida albicans [7]) | MIC (Candida albicans [8]) | MIC (Klebsiella pneumoniae [9]; RSHM 574, 24 h) | log(1/C) (Bacillus subtilis [10]) | MIC (Bacillus subtilis [10]; [11]) | MIC (Pseudomonas aeruginosa) | MIC (Escherichia coli [1]) | MIC (Staphylococcus aureus [2]) | MIC (Klebsiella pneumoniae [9]) | MIC (Bacillus subtilis [10])
1 | O=[N+]([O-])c1ccc2oc(Cc3ccc(F)cc3)nc2c1 | 50 µg/mL (≈ 184 µM) | 100 µg/mL (≈ 367 µM) | 50 µg/mL (≈ 184 µM) | 100 µg/mL (≈ 367 µM) | 50 µg/mL (≈ 184 µM) | 100 µg/mL (≈ 367 µM) | 100 µg/mL (≈ 367 µM) | 50 µg/mL (≈ 184 µM) | 50 µg/mL (≈ 184 µM) | 4.338 | 12.5 µg/mL (≈ 45.9 µM) | 25 µg/mL (≈ 91.8 µM) | – | – | – | –
2 | O=[N+]([O-])c1ccc2nc(-c3ccc(F)cc3)oc2c1 | 50 µg/mL (≈ 194 µM) | 100 µg/mL (≈ 387 µM) | 25 µg/mL (≈ 96.8 µM) | 100 µg/mL (≈ 387 µM) | 100 µg/mL (≈ 387 µM) | 100 µg/mL (≈ 387 µM) | 50 µg/mL (≈ 194 µM) | 100 µg/mL (≈ 387 µM) | 50 µg/mL (≈ 194 µM) | 3.713 | 50 µg/mL (≈ 194 µM) | 50 µg/mL (≈ 194 µM) | – | – | – | –
3 | Cc1ccc2oc(-c3ccc([N+](=O)[O-])cc3)nc2c1 | – | – | – | – | – | – | – | – | – | 4.609 | 6.25 µg/mL (≈ 24.6 µM) | – | – | – | – | –
4 | CCc1ccc(-c2nc3ccc([N+](=O)[O-])cc3o2)cc1 | 50 µg/mL (≈ 186 µM) | 100 µg/mL (≈ 373 µM) | 25 µg/mL (≈ 93.2 µM) | 100 µg/mL (≈ 373 µM) | 100 µg/mL (≈ 373 µM) | 100 µg/mL (≈ 373 µM) | 50 µg/mL (≈ 186 µM) | 100 µg/mL (≈ 373 µM) | 50 µg/mL (≈ 186 µM) | 3.73 | 50 µg/mL (≈ 186 µM) | 50 µg/mL (≈ 186 µM) | – | – | – | –
5 | OC(Cn1cncn1)(Cn1cncn1)c1ccc(F)cc1F [FLUCONAZOLE] | – | – | – | – | – | – | 1 µg/mL (≈ 3.27 µM) | 64 µg/mL (≈ 209 µM) | – | – | – | – | – | – | – | –
6 | O=[N+]([O-])c1ccc2oc(-c3ccc(F)cc3)nc2c1 | 50 µg/mL (≈ 194 µM) | 100 µg/mL (≈ 387 µM) | 25 µg/mL (≈ 96.8 µM) | 100 µg/mL (≈ 387 µM) | 100 µg/mL (≈ 387 µM) | 100 µg/mL (≈ 387 µM) | 50 µg/mL (≈ 194 µM) | 100 µg/mL (≈ 387 µM) | 50 µg/mL (≈ 194 µM) | 3.713 | 50 µg/mL (≈ 194 µM) | 50 µg/mL (≈ 194 µM) | – | – | – | –
7 | GENTAMICIN SULFATE | – | – | 512 µg/mL | 1020 µg/mL | 1 µg/mL | 64 µg/mL | – | – | – | – | – | 2 µg/mL | 0.5 µg/mL | 0.06 µg/mL | 8 µg/mL | 1 µg/mL
8 | COc1ccc(-c2nc3ccc(C)cc3o2)c(OC)c1 | – | – | – | – | – | – | – | – | – | 4.032 | – | – | – | – | – | –
9 | CC1COc2c(N3CCN(C)CC3)c(F)cc3c(=O)c(C(=O)O)cn1c23 (stereo unspecified) [OFLOXACIN] | 0.125 µg/mL (≈ 0.346 µM) | 0.25 µg/mL (≈ 0.692 µM) | 32 µg/mL (≈ 88.6 µM) | 2 µg/mL (≈ 5.53 µM) | 32 µg/mL (≈ 88.6 µM) | 64 µg/mL (≈ 177 µM) | – | – | 0.25 µg/mL (≈ 0.692 µM) | – | 0.125 µg/mL (≈ 0.346 µM) | 8 µg/mL (≈ 22.1 µM) | – | – | – | –
10 | O=[N+]([O-])c1ccc2oc(-c3ccccc3)nc2c1 | 50 µg/mL (≈ 208 µM) | 200 µg/mL (≈ 833 µM) | 25 µg/mL (≈ 104 µM) | 400 µg/mL (≈ 1670 µM) | 50 µg/mL (≈ 208 µM) | 100 µg/mL (≈ 416 µM) | 100 µg/mL (≈ 416 µM) | 50 µg/mL (≈ 208 µM) | 50 µg/mL (≈ 208 µM) | 4.284 | 12.5 µg/mL (≈ 52 µM) | 25 µg/mL (≈ 104 µM) | – | – | – | –
11 | Cc1ccc2oc(-c3ccc(Cl)cc3)nc2c1 | – | – | – | – | – | – | – | – | – | 4.29 | 12.5 µg/mL (≈ 51.3 µM) | – | – | – | – | –
12 | Cc1ccc2nc(-c3ccccc3Cl)oc2c1 | – | – | – | – | – | – | – | – | – | 3.989 | – | – | – | – | – | –
13 | Nc1ccc2nc(-c3ccc(Br)cc3)oc2c1 | 50 µg/mL (≈ 173 µM) | 100 µg/mL (≈ 346 µM) | 25 µg/mL (≈ 86.5 µM) | 100 µg/mL (≈ 346 µM) | 50 µg/mL (≈ 173 µM) | 100 µg/mL (≈ 346 µM) | 100 µg/mL (≈ 346 µM) | 50 µg/mL (≈ 173 µM) | 50 µg/mL (≈ 173 µM) | 4.063 | 25 µg/mL (≈ 86.5 µM) | 50 µg/mL (≈ 173 µM) | – | – | – | –
14 | COc1ccccc1-c1nc2cc(C)ccc2o1 | – | – | – | – | – | – | – | – | – | 3.981 | 25 µg/mL (≈ 104 µM) | – | – | – | – | –
15 | CCc1ccc(-c2nc3cc(N)ccc3o2)cc1 | 50 µg/mL (≈ 210 µM) | 25 µg/mL (≈ 105 µM) | 50 µg/mL (≈ 210 µM) | 100 µg/mL (≈ 420 µM) | 100 µg/mL (≈ 420 µM) | 100 µg/mL (≈ 420 µM) | 50 µg/mL (≈ 210 µM) | 50 µg/mL (≈ 210 µM) | 50 µg/mL (≈ 210 µM) | 4.28 | 12.5 µg/mL (≈ 52.5 µM) | 50 µg/mL (≈ 210 µM) | – | – | – | –
16 | Cc1ccc2oc(-c3ccccc3F)nc2c1 | – | – | – | – | – | – | – | – | – | 3.959 | 25 µg/mL (≈ 110 µM) | – | – | – | – | –
17 | COc1ccc(-c2nc3cc(C)ccc3o2)c(OC)c1 | – | – | – | – | – | – | – | – | – | 4.032 | – | – | – | – | – | –
18 | Nc1ccc2oc(Cc3ccc(F)cc3)nc2c1 | 50 µg/mL (≈ 206 µM) | 200 µg/mL (≈ 826 µM) | 50 µg/mL (≈ 206 µM) | 100 µg/mL (≈ 413 µM) | 25 µg/mL (≈ 103 µM) | 100 µg/mL (≈ 413 µM) | 100 µg/mL (≈ 413 µM) | 50 µg/mL (≈ 206 µM) | 50 µg/mL (≈ 206 µM) | 3.685 | 50 µg/mL (≈ 206 µM) | 50 µg/mL (≈ 206 µM) | – | – | – | –
19 | Cc1ccc2oc(-c3ccc(Cl)cc3Cl)nc2c1 | – | – | – | – | – | – | – | – | – | 4.046 | 25 µg/mL (≈ 89.9 µM) | – | – | – | – | –
20 | Cc1ccc(-c2nc3ccc(C)cc3o2)c(C)c1 | – | – | – | – | – | – | – | – | – | 3.676 | 50 µg/mL (≈ 211 µM) | – | – | – | – | –
